A word on the MIC: it is the lowest concentration found to suppress growth. A low value points to a more susceptible organism. The term Kd denotes a measure of binding affinity in units of concentration. Read a low Kd as higher affinity.

Structures are written as SMILES. Converted amounts (≈) assume the structure as drawn. “Also recorded” adds a separate entry of the source. Non-standard residues stand in square brackets, D forms with d. Residues, ends and D or L forms follow the SMILES beside them. *: point of attachment. X1 = N=c1ccc2c(-c3ccc(C(=O)NCCCCCN4C(=O)CC(*)C4=O)cc3C(=O)O)c3ccc(N)c(S(=O)(=O)O)c3oc-2c1S(=O)(=O)O

In data set [1] the test system is wild-type E. coli (ATCC 25922) cells. The data set is classed as cell-based. The following applies: ATCC 25922, 18 h.
In data set [2] the target is T1, ADP-DnaK (Escherichia coli, UniProt P0A6Y8). In words: steady-state fluorescence anisotropy, direct binding to ADP-DnaK. The arrangement: species or system E. coli. The settings on record: Q taken to be 1.0, Figure S3. (Polarisation of emitted light reports the rotation of a fluorescent probe.)
The test system of another data set is DnaK/DnaJ/GrpE (K/J/E). The following applies: simple buffer conditions, 400 μM KLR-70, 30 °C, 1 hr.
The test system of data set [3] is nascent apoMb biosynthesis (cell-free transcription-translation). In words: cell-free expression of apoMb. The data set is classed as biochemical, E. coli. The following applies: 37 °C, 20 min.
A further data set has as its target DnaK (ADP-state) (Escherichia coli, UniProt P0A6Y8). In words: native gel electrophoresis. Type of data set: binding, E. coli. Put shortly:
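DnaK (5 μM) was incubated with test peptide (0–50 μM, independent samples) for 1 hr at 21.5 ± 0.5 °C. Native gels used 32 mM Tris-acetate pH 7.5 running buffer at 200 V for 5 hrs, water-cooled. DnaK band intensity profiles were fit to a sum of two Gaussians to build binding isotherms. KD1 is the mean of n = 3 independent experiments ± standard error.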

The subject of another data set is GroEL/ES. The settings on record: c.f. mix, purified GroEL (0.5 μM) / GroES (1.0 μM), 30 °C, 1 hr, Figure S5.
A short description of data set [4]: far-UV circular dichroism. Type of data set: physicochemical. The following applies: 1.3 mM HEPES (pH 7.0), room temperature. The method in brief:
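Test peptide at 20 μM in 1.3 mM HEPES pH 7.0, room temperature. Far-UV spectra recorded from 190 to 260 nm in 1 nm steps at 20 s/step. Each spectrum is the average of n = 2 independent experiments. Secondary structure was deconvoluted with CONTINLL.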
In general terms: Circular dichroism is widely used to follow secondary structure.

Data set [5] addresses T1, ADP-DnaK. In words: steady-state fluorescence anisotropy, competitive binding to ADP-DnaK. The arrangement: species or system E. coli.

T1 sequence (P0A6Y8 whole entry): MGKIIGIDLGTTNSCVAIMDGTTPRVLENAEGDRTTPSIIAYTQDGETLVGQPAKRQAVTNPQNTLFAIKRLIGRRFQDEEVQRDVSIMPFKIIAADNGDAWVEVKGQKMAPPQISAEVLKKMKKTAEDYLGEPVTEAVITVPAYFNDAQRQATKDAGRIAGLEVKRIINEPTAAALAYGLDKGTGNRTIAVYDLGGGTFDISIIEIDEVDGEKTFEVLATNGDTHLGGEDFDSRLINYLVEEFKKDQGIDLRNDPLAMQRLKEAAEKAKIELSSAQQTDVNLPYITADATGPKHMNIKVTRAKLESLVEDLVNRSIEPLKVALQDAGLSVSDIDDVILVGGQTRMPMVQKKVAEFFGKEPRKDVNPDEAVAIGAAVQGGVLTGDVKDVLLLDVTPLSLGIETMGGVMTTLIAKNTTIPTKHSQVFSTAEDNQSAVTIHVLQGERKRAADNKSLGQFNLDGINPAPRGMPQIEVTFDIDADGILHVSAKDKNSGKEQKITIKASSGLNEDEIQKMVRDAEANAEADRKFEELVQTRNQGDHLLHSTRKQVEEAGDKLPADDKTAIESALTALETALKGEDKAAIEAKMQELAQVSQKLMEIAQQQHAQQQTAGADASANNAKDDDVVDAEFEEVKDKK
DnaK (ADP-state), sequence (P0A6Y8 whole entry): as above

In data set [1], `CC[C@H](C)[C@H](NC(=O)[C@@H](CCCNC(=N)N)NC(=O)[C@H](CCCNC(=N)N)NC(=O)[C@@H]1CCCN1C(=O)[C@@H]1CCCN1C(=O)[C@H](CCCNC(=N)N)NC(=O)[C@@H]1CCCN1C(=O)[C@H](CCCNC(=N)N)NC(=O)[C@@H]1CCCN1C(=O)[C@H](CC(C)C)NC(=O)[C@H](Cc1ccc(O)cc1)NC(=O)[C@@H]1CCCN1C(=O)[C@@H]1CCCN1C(=O)[C@H](CCCCN)NC(=O)[C@H](CC(=O)O)NC(=O)[C@@H](N)C(C)C)C(=O)N[C@@H](Cc1ccc(O)cc1)C(=O)N[C@@H](CC(N)=O)C(=O)N[C@H](CCCNC(=N)N)C(N)=O` [Onc112, reference compound] (H-VDKPPYLPRPRPPR[dR]IYN[dR]-NH2) returned an MIC of 5 µg/mL (≈ 2.09 µM).

As to `CC(C)C[C@H](NC(=O)[C@H](CCCCN)NC(=O)[C@H](CCCCN)NC(=O)CNC(=O)[C@H](CCCNC(=N)N)NC(=O)[C@@H](N)CCCNC(=N)N)C(=O)N[C@@H](CC(C)C)C(=O)N[C@@H](CC(C)C)C(=O)N[C@@H](CC(C)C)C(=O)N[C@@H](CC(C)C)C(=O)N[C@@H](CCCCN)C(=O)N[C@@H](CCCCN)C(=O)N[C@@H](CCCCN)C(=O)NCC(=O)N[C@@H](CSC1CC(=O)N(CCCCCNC(=O)c2ccc(-c3c4ccc(=N)c(S(=O)(=O)O)c-4oc4c(S(=O)(=O)O)c(N)ccc34)c(C(=O)O)c2)C1=O)C(=O)O` (stereo partly drawn) [KLR-70-C-AF488] (H-RRGKKLLLLLKKKGC(X1)-OH; N-terminus and C-terminus assumed), on ADP-DnaK [2], the “change in total fluorescence intensity in presence of ADP-DnaK” value is “no statistically significant changes in total fluorescence intensity”.

`CC(C)C[C@H](NC(=O)[C@H](CCCCN)NC(=O)[C@H](CCCCN)NC(=O)CNC(=O)[C@H](CCCNC(=N)N)NC(=O)[C@@H](N)CCCNC(=N)N)C(=O)N[C@@H](CC(C)C)C(=O)N[C@@H](CC(C)C)C(=O)N[C@@H](CC(C)C)C(=O)N[C@@H](CC(C)C)C(=O)N[C@@H](CCCCN)C(=O)N[C@@H](CCCCN)C(=O)N[C@@H](CCCCN)C(=O)NCC(=O)O` [KLR-70] (H-RRGKKLLLLLKKKG-OH): the “inhibition of K/J/E-mediated luciferase refolding” value with DnaK/DnaJ/GrpE (K/J/E) is listed as “fully inhibits K/J/E-mediated luciferase refolding”. This molecule registered an MIC in data set [1] of 41 to 83 µg/mL. For the same molecule, the “effect on nascent apoMb expression” value in data set [3] (150 μM peptide, Δtig S30 extract, pH 7.0, n = 3) is reported as “does not have any influence on apoMb production”. Moreover, the “effect on nascent apoMb synthesis” value is “nascent protein synthesis is not disrupted” in data set [3] (60 – 150 μM KLR-70, Δtig S30 extract, pH 7.0, n = 3) and “Partial inhibition of protein expression” in data set [3] (200 – 400 μM KLR-70, Δtig S30 extract, pH 7.0, n = 3). Moreover, the “highest KLR-70 concentration not disrupting cell-free protein expression” value in data set [3] (Δtig E. coli cell-free system) is listed as “up to 150 μM”. The results for the Kd on DnaK (ADP-state) and on ADP-DnaK [5] were 158 ± 73 nM and 890 ± 390 nM, respectively. For the same molecule, in the data set on GroEL/ES, the “effect on GroEL/ES-mediated luciferase refolding” value is recorded as “only weakly reduces the GroEL/ES-mediated refolding of luciferase”. In addition, the “secondary structure in solution” value in data set [4] is on record as “mostly unordered; also recorded: predominantly unstructured in solution”.

The values above are taken from article PMC8322834 (Biochemistry, 2020).
